Results reported in paper PMC7479925 (Journal of medicinal chemistry, 2012).
Like-named read-outs stand apart in the source and are kept apart here.

How the values were obtained:
[1] = biological target: T1, Tdp1 (Homo sapiens, UniProt Q9NUW8); test: Tdp1 gel-based assay with recombinant human Tdp1 and N14Y DNA substrate; type: biochemical; settings: for Tdp1 inhibition (in words): highest tested concentration 333 μM
[2] = biological target: T1, Tdp1; test: SPR binding to immobilized Tdp1; settings: dilution series 0.39-50 μM
Summary of the method: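 Tdp1 (1 μM) was pre-bound for 20 min with 2 μM 3′-phosphate 14-mer oligo in 10 mM Na acetate pH 4.5 to shield active-site amines, then amine-coupled to a CM5 chip (~6000 RU), with a Tdp1-free reference surface. Test compound was injected at 30 μL/min, 25 °C, in 50 mM Tris/HCl pH 7.5, 80 mM KCl, 5% DMSO. Referencing used buffer cycles and a DMSO calibration; NaCl/DMSO regeneration.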

[3] = system: N14Y oligomer (biotin-[…]-Tyr); test: SPR binding to immobilized tyrosyl-labeled oligonucleotide; settings: dilution series 0.39-50 μM

T1 sequence (Q9NUW8 whole entry): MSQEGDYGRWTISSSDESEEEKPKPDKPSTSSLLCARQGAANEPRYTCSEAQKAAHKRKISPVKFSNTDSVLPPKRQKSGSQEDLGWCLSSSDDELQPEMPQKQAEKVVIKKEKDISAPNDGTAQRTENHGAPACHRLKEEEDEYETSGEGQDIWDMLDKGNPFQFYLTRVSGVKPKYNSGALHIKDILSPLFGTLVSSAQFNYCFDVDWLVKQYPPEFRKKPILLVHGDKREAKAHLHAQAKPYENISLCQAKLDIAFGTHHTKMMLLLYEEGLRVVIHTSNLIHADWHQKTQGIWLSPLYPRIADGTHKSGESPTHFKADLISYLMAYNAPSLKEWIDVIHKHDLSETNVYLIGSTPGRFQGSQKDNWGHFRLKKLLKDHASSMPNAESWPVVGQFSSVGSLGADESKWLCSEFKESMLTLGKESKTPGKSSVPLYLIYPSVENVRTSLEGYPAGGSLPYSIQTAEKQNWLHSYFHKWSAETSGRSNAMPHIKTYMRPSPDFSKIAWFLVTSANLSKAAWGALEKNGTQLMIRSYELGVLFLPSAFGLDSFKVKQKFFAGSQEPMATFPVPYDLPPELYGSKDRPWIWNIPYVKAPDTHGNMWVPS

Compound	Tdp1 inhibition (in words) [1]	IC50 [1] [µM]	also measured
N#CC(C#N)=Cc1cc(O)c(O)c(O)c1 [Compound 7]	completely inactive		
N#C/C(=C\c1ccc(O)c(O)c1)C(=O)O [Compound 4]	completely inactive		
O=C1NC(=O)/C(=C/c2ccc(O)c(O)c2)S1 [Compound 39, (Z)-5-(3,4-Dihydroxybenzylidene)thiazolidine-2,4-dione]		111 to 333	
N#C/C(=C\c1ccc(O)c(O)c1)C(N)=O [Compound 5]	completely inactive		
O=C1NC(=S)/C(=C/c2ccc(O)c(O)c2O)S1 [Compound 50, (Z)-4-Thioxo-5-(2,3,4-trihydroxybenzylidene)thiazolidin-2-one]			binding to Tdp1 (SPR) [2]: concentration-dependent binding; binding to N14Y oligomer (SPR) [3]: No binding
O=C1/C(=C/c2ccc3[nH]ccc3c2)NC(=S)N1c1ccccc1 [Compound 34, (Z)-5-((1H-Indol-5-yl)methylene)-3-phenyl-2-thioxoimidazolidin-4-one]		111 to 333	
O=C1NC(=S)N(Cc2ccccc2)/C1=C\c1ccc(F)cc1 [Compound 37, (Z)-1-Benzyl-5-(4-fluorobenzylidene)-2-thioxoimidazolidin-4-one]		111 to 333	
(Z)-5-(2-Bromobenzylidene)-4-thioxothiazolidin-2-one [Compound 62]			IC50 ([1]; read-out: Tdp1 IC50, recombinant human Tdp1, gel-based assay): 30 ± 12 µM
O=C1NC(=S)/C(=C/c2ccc(P(=O)(O)O)cc2)S1 [Compound 74, (Z)-(4-((2-Oxo-4-thioxothiazolidin-5-ylidene)methyl)phenyl)-phosphonic Acid]			fold improvement in potency over 44 ([1]; Tdp1 IC50 vs compound 44): 7.3 fold
N#C/C(=C\c1ccc(O)c(O)c1)C(=O)NCc1ccccc1 [Compound 6]	completely inactive		
